Results taken from ChEMBL document CHEMBL1145084, “Polymer-assisted solution-phase library synthesis and crystal structure of alpha-ketothiazoles as tissue factor VIIa inhibitors” (J Med Chem, 2003).

Legend:
Coagulation factor VII = target: T1, Coagulation factor VII (Homo sapiens, UniProt P08709); experiment: Inhibitory activity against tissue coagulation factor VII.
T1 sequence (P08709 whole entry): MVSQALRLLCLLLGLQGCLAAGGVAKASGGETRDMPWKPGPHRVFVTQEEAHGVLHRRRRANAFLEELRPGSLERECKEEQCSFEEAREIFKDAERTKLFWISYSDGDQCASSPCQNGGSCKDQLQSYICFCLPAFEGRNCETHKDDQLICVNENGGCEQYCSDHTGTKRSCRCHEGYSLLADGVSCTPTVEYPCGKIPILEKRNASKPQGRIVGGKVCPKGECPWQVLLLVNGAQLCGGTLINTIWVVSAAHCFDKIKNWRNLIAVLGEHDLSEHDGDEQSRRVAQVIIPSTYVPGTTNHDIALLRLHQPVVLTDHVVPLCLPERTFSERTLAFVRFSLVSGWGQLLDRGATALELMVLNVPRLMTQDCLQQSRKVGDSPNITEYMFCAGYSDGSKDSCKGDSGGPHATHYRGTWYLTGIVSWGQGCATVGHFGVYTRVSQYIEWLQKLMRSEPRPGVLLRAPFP
Outline: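 Complex of recombinant soluble tissue factor (100 nM) and recombinant human Factor VIIa (2 nM). Substrate N-methylsulfonyl-D-Phe-Gly-Arg-p-nitroaniline at 0.4 mM in 5 mM CaCl2, 50 mM Tris-HCl pH 8.0, 100 mM NaCl, 0.1% BSA. Background A405 read first; after 60 min at room temperature, hydrolysis rate read at 405 nm. Duplicates at seven concentrations; IC50 is the duplicate average.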

Coagulation factor X = Coagulation factor X (Homo sapiens, UniProt P00742); experiment: Inhibitory activity against coagulation factor X.
Sequence of Coagulation factor X (P00742 41-179 limits assumed): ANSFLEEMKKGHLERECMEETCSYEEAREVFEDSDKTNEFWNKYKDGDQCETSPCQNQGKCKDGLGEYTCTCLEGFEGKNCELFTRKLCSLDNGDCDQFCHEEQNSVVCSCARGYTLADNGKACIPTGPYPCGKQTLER
Sequence of Coagulation factor X (P00742 235-488 limits assumed): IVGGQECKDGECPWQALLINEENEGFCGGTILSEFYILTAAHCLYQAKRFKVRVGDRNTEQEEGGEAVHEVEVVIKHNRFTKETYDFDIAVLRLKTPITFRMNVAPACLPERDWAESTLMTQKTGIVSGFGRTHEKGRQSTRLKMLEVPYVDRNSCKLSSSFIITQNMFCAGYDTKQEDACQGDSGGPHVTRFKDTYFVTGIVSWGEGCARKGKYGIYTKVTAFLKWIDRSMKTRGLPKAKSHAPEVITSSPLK
Outline: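 Human Factor Xa (0.3 nM) with chromogenic substrate S-2765 (0.15 mM) in 50 mM Tris-HCl pH 8.0, 100 mM NaCl, 0.1% BSA. A405 background read taken at once, then 60 min at room temperature, then p-nitroaniline release rate at 405 nm. Duplicates at seven concentrations; % inhibition versus control; IC50 from four-parameter logistic fit, averaged over the duplicates.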

[1] = target: Thrombin and coagulation factor VII (Homo sapiens) (UniProt P00734+P08709); experiment: Selectivity for coagulation factor VIIa over thrombin IIa.; type: protein assay
Prothrombin = Prothrombin (Homo sapiens, UniProt P00734); experiment: Inhibitory activity against thrombin (IIa).
Outline: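 Human thrombin (0.28 nM) with H-D-Phe-Pip-Arg-p-nitroaniline (0.06 mM) in 50 mM Tris-HCl pH 8.0, 100 mM NaCl, 0.1% BSA. Immediate background read at 405 nm, then 60 min at room temperature before measuring p-nitroaniline release rate at 405 nm. Seven concentrations in duplicate; % inhibition versus control; IC50 by four-parameter logistic regression.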

Compound	IC50 (Coagulation factor VII) [µM]	IC50 (Coagulation factor X) [µM]	Selectivity [1]	IC50 (Prothrombin) [µM]
N=C(N)NCCC[C@H](NC(=O)[C@H](Cc1cc(F)c(F)c(F)c1)NC(=O)[C@@H](Cc1ccccc1)NS(=O)(=O)Cc1ccccc1)C(=O)c1nccs1	0.2	0.25		
N=C(N)NCCC[C@H](NC(=O)[C@H](Cc1cccnc1)NC(=O)[C@@H](Cc1ccccc1)NS(=O)(=O)Cc1ccccc1)C(=O)c1nccs1			500	
N=C(N)NCCC[C@H](NC(=O)[C@H](Cc1ccc(Cl)cc1)NC(=O)[C@@H](Cc1ccccc1)NS(=O)(=O)Cc1ccccc1)C(=O)c1nccs1	0.68	0.61	5	3.42
N=C(N)NCCC[C@H](NC(=O)[C@H](Cc1ccc(Br)cc1)NC(=O)[C@@H](Cc1ccccc1)NS(=O)(=O)Cc1ccccc1)C(=O)c1nccs1	0.76	0.38	4	3.19
N=C(N)NCCC[C@H](NC(=O)[C@H](CC(=O)OC1CCCCC1)NC(=O)[C@@H](Cc1ccccc1)NS(=O)(=O)Cc1ccccc1)C(=O)c1nccs1	3.18	1.25	2	4.99
N=C(N)NCCC[C@H](NC(=O)[C@H](Cc1cccc(F)c1)NC(=O)[C@@H](Cc1ccccc1)NS(=O)(=O)Cc1ccccc1)C(=O)c1nccs1			75	
N=C(N)NCCC[C@H](NC(=O)[C@H](Cc1ccc(I)cc1)NC(=O)[C@@H](Cc1ccccc1)NS(=O)(=O)Cc1ccccc1)C(=O)c1nccs1	1.56	0.5	4	6.3
CC(=O)Nc1ccc(C[C@H](NC(=O)[C@@H](Cc2ccccc2)NS(=O)(=O)Cc2ccccc2)C(=O)N[C@@H](CCCN=C(N)N)C(=O)c2nccs2)cc1			8	
NC(N)=NCCC[C@H](NC(=O)[C@H](Cc1ccc([N+](=O)[O-])cc1)NC(=O)[C@@H](Cc1ccccc1)NS(=O)(=O)Cc1ccccc1)C(=O)c1nccs1	5.88	2.18		> 30
N=C(N)NCCC[C@H](NC(=O)[C@H](CCc1ccccc1)NC(=O)[C@@H](Cc1ccccc1)NS(=O)(=O)Cc1ccccc1)C(=O)c1nccs1	0.9	0.54	12	10.4
Cc1ccc(C[C@H](NC(=O)[C@@H](Cc2ccccc2)NS(=O)(=O)Cc2ccccc2)C(=O)N[C@@H](CCCN=C(N)N)C(=O)c2nccs2)cc1	1.29	0.57	6	7.48
N=C(N)NCCC[C@H](NC(=O)[C@H](Cc1ccc2ccccc2c1)NC(=O)[C@@H](Cc1ccccc1)NS(=O)(=O)Cc1ccccc1)C(=O)c1nccs1	1.95	0.77	1	2.4
N=C(N)NCCC[C@H](NC(=O)[C@H](Cc1ccccc1)NC(=O)[C@@H](Cc1ccccc1)NS(=O)(=O)Cc1ccccc1)C(=O)c1nccs1			95	
N=C(N)NCCC[C@H](NC(=O)[C@H](Cc1ccc(F)cc1)NC(=O)[C@@H](Cc1ccccc1)NS(=O)(=O)Cc1ccccc1)C(=O)c1nccs1	0.17	0.185	19	3.15
CC(=O)Nc1ccc(C[C@H](NC(=O)[C@@H](Cc2ccccc2)NS(=O)(=O)Cc2ccccc2)C(=O)N[C@@H](CCCNC(=N)N)C(=O)c2nccs2)cc1	0.57	0.3		4.59
N=C(N)NCCC[C@H](NC(=O)[C@H](Cc1csc2ccccc12)NC(=O)[C@@H](Cc1ccccc1)NS(=O)(=O)Cc1ccccc1)C(=O)c1nccs1	0.5	0.15	3	15.4
N=C(N)NCCC[C@H](NC(=O)[C@H](COCc1ccccc1)NC(=O)[C@@H](Cc1ccccc1)NS(=O)(=O)Cc1ccccc1)C(=O)c1nccs1	1.53	0.31	6	9.89
Cc1cccc(C[C@H](NC(=O)[C@@H](Cc2ccccc2)NS(=O)(=O)Cc2ccccc2)C(=O)N[C@@H](CCCN=C(N)N)C(=O)c2nccs2)c1			71	
Cc1cccc(C)c1C[C@H](NC(=O)[C@@H](Cc1ccccc1)NS(=O)(=O)Cc1ccccc1)C(=O)N[C@@H](CCCN=C(N)N)C(=O)c1nccs1	0.7	2.77	40	28.1
Cc1ccccc1C[C@H](NC(=O)[C@@H](Cc1ccccc1)NS(=O)(=O)Cc1ccccc1)C(=O)N[C@@H](CCCN=C(N)N)C(=O)c1nccs1			90	

Compound	IC50 (Coagulation factor VII) [µM]	IC50 (Coagulation factor X) [µM]	Selectivity [1]	IC50 (Prothrombin) [µM]
N=C(N)NCCC[C@H](NC(=O)[C@H](Cc1cccc2ccccc12)NC(=O)[C@@H](Cc1ccccc1)NS(=O)(=O)Cc1ccccc1)C(=O)c1nccs1	5.6	1.8	> 5	> 30
N=C(N)NCCC[C@H](NC(=O)[C@H](Cc1ccc(-c2ccccc2)cc1)NC(=O)[C@@H](Cc1ccccc1)NS(=O)(=O)Cc1ccccc1)C(=O)c1nccs1	17.8	3.14	1	11.2
N=C(N)NCCC[C@H](NC(=O)[C@H](CC1CC1)NC(=O)[C@@H](Cc1ccccc1)NS(=O)(=O)Cc1ccccc1)C(=O)c1nccs1	0.82	2.12	11	9.2
N=C(N)NCCC[C@H](NC(=O)[C@H](Cc1cccc(-c2ccccc2)c1)NC(=O)[C@@H](Cc1ccccc1)NS(=O)(=O)Cc1ccccc1)C(=O)c1nccs1	1.83	1.07	1	1.68
N=C(N)NCCC[C@H](NC(=O)[C@H](CC1CCCCC1)NC(=O)[C@@H](Cc1ccccc1)NS(=O)(=O)Cc1ccccc1)C(=O)c1nccs1	3.3	2.7	7	24.2
N=C(N)NCCC[C@H](NC(=O)[C@H](Cc1cccc(C(F)(F)F)c1)NC(=O)[C@@H](Cc1ccccc1)NS(=O)(=O)Cc1ccccc1)C(=O)c1nccs1			106	
CC(C)(C)C[C@H](NC(=O)[C@@H](Cc1ccccc1)NS(=O)(=O)Cc1ccccc1)C(=O)N[C@@H](CCCNC(=N)N)C(=O)c1nccs1	0.7	1.03		0.44
N=C(N)NCCC[C@H](NC(=O)[C@H](Cc1cc(F)cc(F)c1)NC(=O)[C@@H](Cc1ccccc1)NS(=O)(=O)Cc1ccccc1)C(=O)c1nccs1	0.19	0.18	36	6.82
N=C(N)NCCC[C@H](NC(=O)[C@H](CC(N)=O)NC(=O)[C@@H](Cc1ccccc1)NS(=O)(=O)Cc1ccccc1)C(=O)c1nccs1			58	
CN(C)CCCC[C@H](NC(=O)[C@@H](Cc1ccccc1)NS(=O)(=O)Cc1ccccc1)C(=O)N[C@@H](CCCN=C(N)N)C(=O)c1nccs1			5	
N#Cc1ccc(C[C@H](NC(=O)[C@@H](Cc2ccccc2)NS(=O)(=O)Cc2ccccc2)C(=O)N[C@@H](CCCNC(=N)N)C(=O)c2nccs2)cc1			147	
CC(C)(C)C[C@H](NC(=O)[C@@H](Cc1ccccc1)NS(=O)(=O)Cc1ccccc1)C(=O)N[C@@H](CCCN=C(N)N)C(=O)c1nccs1			0.6	
N=C(N)NCCC[C@H](NC(=O)[C@H](Cc1cn(Cc2ccccc2)cn1)NC(=O)[C@@H](Cc1ccccc1)NS(=O)(=O)Cc1ccccc1)C(=O)c1nccs1	9.97	2.4	1	9.92
N#CC[C@H](NC(=O)[C@@H](Cc1ccccc1)NS(=O)(=O)Cc1ccccc1)C(=O)N[C@@H](CCCNC(=N)N)C(=O)c1nccs1			69	
CN(C)CCCC[C@H](NC(=O)[C@@H](Cc1ccccc1)NS(=O)(=O)Cc1ccccc1)C(=O)N[C@@H](CCCNC(=N)N)C(=O)c1nccs1	2.82	1.7		15.4
N=C(N)NCCC[C@H](NC(=O)[C@H](Cc1ccc([N+](=O)[O-])cc1)NC(=O)[C@@H](Cc1ccccc1)NS(=O)(=O)Cc1ccccc1)C(=O)c1nccs1			> 5	
N=C(N)NCCC[C@H](NC(=O)[C@H](Cc1cccc(Cl)c1)NC(=O)[C@@H](Cc1ccccc1)NS(=O)(=O)Cc1ccccc1)C(=O)c1nccs1			63	
N=C(N)NCCC[C@H](NC(=O)[C@H](Cc1ccccc1F)NC(=O)[C@@H](Cc1ccccc1)NS(=O)(=O)Cc1ccccc1)C(=O)c1nccs1			> 333	
N=C(N)NCCC[C@H](NC(=O)[C@H](Cc1ccc(F)c(F)c1)NC(=O)[C@@H](Cc1ccccc1)NS(=O)(=O)Cc1ccccc1)C(=O)c1nccs1			70	
CC[C@@H](C)[C@H](NC(=O)[C@@H](Cc1ccccc1)NS(=O)(=O)Cc1ccccc1)C(=O)N[C@@H](CCCN=C(N)N)C(=O)c1nccs1			64	
